Keap1 Nrf2 FP: inhibitors of human Keap1-Nrf2 protein-protein interaction; Q14145; Keap1 Kelch-Nrf2 peptide fluorescence polarization, 1536-well; inhibition, % at 9.4 µM; hit rate 0.15% among 340,000; AID 504523; in the data active = inhibition above about 12%;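 note: human Keap1 Kelch domain with fluorescein labeled Nrf2 9mer peptide probe; higher means more block of Keap1 binding to Nrf2 peptide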
Target sequence (Q14145 whole entry, looked up, the tested form may be a part): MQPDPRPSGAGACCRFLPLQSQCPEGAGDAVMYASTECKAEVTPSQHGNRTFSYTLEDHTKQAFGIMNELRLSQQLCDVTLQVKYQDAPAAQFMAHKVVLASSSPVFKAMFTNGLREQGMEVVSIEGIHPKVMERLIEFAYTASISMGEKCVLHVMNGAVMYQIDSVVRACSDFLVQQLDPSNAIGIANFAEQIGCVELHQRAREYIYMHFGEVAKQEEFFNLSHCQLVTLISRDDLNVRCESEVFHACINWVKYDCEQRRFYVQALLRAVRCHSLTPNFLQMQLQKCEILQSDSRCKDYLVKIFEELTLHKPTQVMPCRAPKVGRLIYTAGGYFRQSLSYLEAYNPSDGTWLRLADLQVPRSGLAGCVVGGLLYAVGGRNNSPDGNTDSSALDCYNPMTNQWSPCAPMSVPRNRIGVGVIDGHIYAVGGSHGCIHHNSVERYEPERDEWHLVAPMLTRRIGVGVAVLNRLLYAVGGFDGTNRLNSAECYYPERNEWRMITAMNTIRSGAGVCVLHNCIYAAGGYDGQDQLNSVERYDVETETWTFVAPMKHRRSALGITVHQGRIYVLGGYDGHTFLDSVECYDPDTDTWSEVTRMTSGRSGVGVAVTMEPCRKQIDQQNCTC
CAL PDZ FP-1: blocks peptide binding to human CAL PDZ domain; purified CAL PDZ, TMR-peptide fluorescence polarization, 1 h; inhibition, % at 20 µM; hit rate 0.02% among 330,000; AID 504414;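 active = highest replicate inhibition of at least 40%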
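Assay system – tagged CAL PDZ protein CerCALP, purified · Timing – 1 h at RT · Compound – single point, 20 µM · Measured by – fluorescence polarization from S- and P-plane intensities, G-factor corrected · Evaluation – inhibition from polarization loss · Probe or stimulus – TMR reporter peptide T*-PRC34 · Buffer or medium – pH 7.4 phosphate-saline buffer, reducing agent, detergent, IgG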
RTF Ca sens act: cardiac RTF calcium sensitization | P19429+P45379 | IANBD-labeled TnC RTF fluorescence at EC20 calcium; 0% EC20 calcium, 100% full calcium | activation, % at 7.2 µM | hit rate 0.24% among 340,000;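 active = activation above the mean over all tested compounds plus 3 SD, cut at about 30% in these data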;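 note: rise in fluorescence read as greater calcium sensitivity of cardiac thin filaments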
LANA DNA inh: blocks KSHV LANA C-terminal domain binding to DNA; MBP-C-LANA/FAM-LBS DNA binding, fluorescence polarization; inhibition, % at 9 µM; hit rate 0.078% among 340,000;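 active = highest replicate inhibition at or above 60% at 9 µM, even if other replicates fall short; inactive = all replicates below 60% inhibition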
CAL PDZ FP-2: blocks peptide binding to the human CAL PDZ domain. hit rate 0.92% among 300,000. inhibition, % at 24.9 µM. purified CAL PDZ, TMR-peptide fluorescence polarization, 1 h;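 active = mean inhibition of at least 30% with at least half of replicates also reaching 30%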
RTF Ca sens inh: cardiac RTF calcium desensitization; P19429+P45379; IANBD-labeled cardiac RTF, Ca2+ fluorescence; inhibition, % at 7.15 µM; hit rate 0.12% among 340,000; AID 493244;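 active = inhibition above the mean inhibition of all tested compounds plus 3 SD, cut at about 17% in these data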;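 note: assay run at fixed EC70 calcium of 1.6 mM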
RTF inh confirm: confirmation of inhibitors of cardiac thin filament calcium sensitivity. hit rate 8% among 360. shares compounds with RTF Ca sens inh. reconstituted cardiac thin filaments, calcium sensitivity fluorescence. inhibition, % at 7.15 µM; in the data active = inhibition above about 18%
DNA intercal 2: counter-screen for C-LANA inhibitors: DNA intercalators | shares compounds with LANA DNA inh | Acridine orange-DNA displacement, fluorescence polarization | AC50, µM (top dose mostly 35 µM) | 20 tested, under 10 active | AID 588364;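 active = signal drop with an AC50 no more than ten times the top valid dose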
Keap1 TSA: binders of human Keap1 Kelch domain; shares compounds with Keap1 Nrf2 FP; Keap1 Kelch thermal shift, delta Tm; active compounds read high; max delta Tm, degrees C; hit rate 8% among 400; in the data active = max delta Tm above about 0.48 degrees C
Dye-only ctr: shifts Sypro Orange melt without protein, a false positive; AID 651858; delta Tm, degrees C (no concentration beside the values); 140 tested, under 10 active; Sypro Orange dye-only thermal melt, no protein, delta Tm; top dose 26 µM; shares compounds with Keap1 Nrf2 FP;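 active = at highest dose tested, delta Tm positive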
Of the large screens only hits and unclear results are named; the others gave an inactive call (follow-up assays come after a bar, where shown). In the library only some 1.3% were active in any assay of this set; here they are far more common.

N/C(=N/OC(=O)c1ccc(Cl)cc1)c1ncc([N+](=O)[O-])s1	Keap1 Nrf2 FP 22 (no result: RTF Ca sens act, CAL PDZ FP-2, RTF Ca sens inh) | Keap1 TSA inactive | Dye-only ctr inactive
CC1CCN(C(=O)Cn2cc(C(F)(F)F)ccc2=O)c2ccccc2S1 (centres undefined)	Keap1 Nrf2 FP 49 (no result: CAL PDZ FP-2) | Keap1 TSA inactive
CCC(=O)Oc1ccc2c(c1)O/C(=C\c1ccco1)C2=O	none (no result: RTF Ca sens act, CAL PDZ FP-2, RTF Ca sens inh) | DNA intercal 2 inactive
COC(=O)c1ccccc1NC(=O)CCS(=O)(=O)c1ccc(Br)cc1	none | DNA intercal 2 inactive
O=C1/C(=C/C=C/c2ccco2)SC(=S)N1c1ccc(O)cc1	none (no result: CAL PDZ FP-2)
COc1ccc(NC(=O)c2cccc(N3C(=O)C4C5C=CC(C5)C4C3=O)c2)c(OC)c1 (centres undefined)	none
Cc1cc(C)c[n+](-c2[nH]c(=O)sc2/C=N/NC([S-])=Nc2ccccc2)c1	Keap1 Nrf2 FP 26, RTF Ca sens act 75 (no result: CAL PDZ FP-2) | Keap1 TSA inactive | Dye-only ctr inactive
CN(C)CCN(C(=O)c1ccc(Br)s1)c1nc2cc3c(cc2s1)OCCO3	none
O=C(Cn1cc(C(F)(F)F)ccc1=O)N1CCCc2ccccc21	none (no result: CAL PDZ FP-2)
O=C(O)C1Nc2ccc(Br)cc2C2C=CCC12 (centres undefined)	LANA DNA inh 69, RTF Ca sens inh 60 | RTF inh confirm inactive | DNA intercal 2 inactive
CCSc1nnc(-c2ccncc2)o1	none
O=S(=O)(CCNCCc1ccccc1)NC1CCCCC1	none
O=C(CS(=O)(=O)c1ccc(F)cc1)NCCS(=O)(=O)c1ccccc1	none
CCC1OC23CCCCC2C(C#N)(C(=N)O3)C1(C#N)C#N (centres undefined)	Keap1 Nrf2 FP 27, RTF Ca sens act 35 | Keap1 TSA inactive | Dye-only ctr inactive
Cc1cc(C(=O)COC(=O)c2ccc(NC(=O)CC#N)cc2)c(C)n1C1CC1	none
OC(CNCc1ccc2c(c1)OCO2)COc1ccc(F)cc1 (centres undefined)	none
Cc1ccc2c(CC(=O)N3CCN(S(=O)(=O)c4ccccc4)CC3)coc2c1	none
Cc1ccc(-c2nc(N)n(C(=O)Cc3ccccc3)n2)cc1	none
CCC1(C)NC(=O)N(CC(=O)c2cc(C)n(C3CC3)c2C)C1=O (centres undefined)	none
COc1ccc(N(Cc2ccccc2)S(=O)(=O)c2cccc(C(=O)Nc3ncccc3C)c2)cc1	Keap1 Nrf2 FP 22 (no result: CAL PDZ FP-2) | Keap1 TSA inactive
CCn1c(SCC(=O)Nc2nonc2C)nnc1-c1ccoc1C	none (no result: CAL PDZ FP-1)
COc1ccc(Cl)cc1NC(=O)CN(C)C(=O)c1cc2c(s1)CCCC2	none (no result: CAL PDZ FP-2)
CCN1CC=C2C(C#N)=C(N)C(C#N)(C#N)C(CCc3ccccc3)C2C1 (centres undefined)	Keap1 Nrf2 FP 22, RTF Ca sens act 35 | Keap1 TSA inactive
N#Cc1ccc(Cl)cc1NC(=O)COC(=O)c1cccc(S(=O)(=O)N2CCOCC2)c1	none (no result: CAL PDZ FP-2)
O=c1[nH]c(-[n+]2ccccc2)c(/C=N/NC([S-])=Nc2ccccc2)s1	Keap1 Nrf2 FP 17 | Keap1 TSA inactive
COc1ccc(-c2nnn(CC(=O)NC(=O)NC3CCCCC3)n2)cc1OC	none
CC(C)C(C(=O)O)N1C(=O)/C(=C/C=C/c2ccco2)SC1=S (centres undefined)	Keap1 Nrf2 FP 13, LANA DNA inh 107, RTF Ca sens inh 83 | RTF inh confirm 40 | Keap1 TSA 0.91
CCc1ccc[n+](-c2[nH]c(=O)sc2/C=N/NC([S-])=Nc2ccccc2)c1	Keap1 Nrf2 FP 49, RTF Ca sens act 85, LANA DNA inh 89 | Keap1 TSA inactive | Dye-only ctr inactive
COc1cc(CO)ccc1Oc1nc2ccccc2n2cnnc12	Keap1 Nrf2 FP 31 | Keap1 TSA inactive
O=C(NCc1ccccc1Cl)C1CCCN1S(=O)(=O)c1ccccc1F (centres undefined)	none
O=C(O)CCCCCn1c(SCC(=O)c2ccc(O)c(O)c2)nc2ccsc2c1=O	none | DNA intercal 2 inactive
CC(=O)Nc1c(N)c2ccccc2oc1=O	Keap1 Nrf2 FP 14 | Keap1 TSA inactive | Dye-only ctr inactive
COc1ccc(C2OC34CCCCC3C(C#N)(C#N)C2(C#N)C(=N)O4)cc1 (centres undefined)	Keap1 Nrf2 FP 22 | Keap1 TSA inactive | Dye-only ctr inactive
Nc1c(Cl)ncnc1NCc1ccccc1	Keap1 Nrf2 FP 31 (no result: CAL PDZ FP-2) | Keap1 TSA inactive
NS(=O)(=O)c1cc(C(=O)NC2CCSc3ccccc32)ccc1Cl (centres undefined)	Keap1 Nrf2 FP 20, LANA DNA inh 90, RTF Ca sens inh 31 | RTF inh confirm inactive | Keap1 TSA inactive | Dye-only ctr inactive
O=S(=O)(O)c1ccc(O)c2cc(Nc3ccccc3)ccc12	Keap1 Nrf2 FP 25, LANA DNA inh 120, RTF Ca sens inh 105 | RTF inh confirm 50 | Keap1 TSA 0.97
Cc1ccc(N(C)S(=O)(=O)c2cccc(C(=O)NCC(c3ccco3)N3CCCC3)c2)cc1 (centres undefined)	none
CN=Cc1nc(-c2ccccc2)oc1O	none
O=C1/C(=C/c2ccco2)Oc2c1ccc(O)c2CN1CCCCC1	LANA DNA inh 66 | DNA intercal 2 30µM
CCOc1cc(C(=O)N(CC)CC(=O)Nc2c(F)cccc2F)ccc1OCC(=O)N1CCOCC1	none
CC1=NN(c2cccc(C(=O)O)c2)C(=O)/C1=C\C=C\c1ccco1	LANA DNA inh 92, RTF Ca sens inh 35 | RTF inh confirm inactive | DNA intercal 2 inactive
Cc1cc[n+](-c2[nH]c(=O)sc2/C=N/NC([S-])=Nc2ccccc2)cc1	Keap1 Nrf2 FP 32, RTF Ca sens act 42 | Keap1 TSA inactive
CCOC(=O)Cn1c2ccccc2c2nc(C)sc21	none
Cc1cc(C)c2c(SC(C)C)nc(N)nc2n1	Keap1 Nrf2 FP 23, RTF Ca sens act 47 | Keap1 TSA inactive
Cc1cc(-c2nnc(SCC(=O)Nc3ccccc3C)n2N)n[nH]1	none
Cc1cc(C)cc(NC(=O)C(Sc2nnc(C)c(=O)[nH]2)c2ccccc2)c1 (centres undefined)	none
CSc1ccc(/C=N/Nc2cccc(C(=O)O)c2)cc1	LANA DNA inh 78, RTF Ca sens inh 26 | RTF inh confirm inactive | DNA intercal 2 inactive
COc1ccc(/C=N/N=C2/CC(C)(C)Cc3n[nH]c(=O)cc32)cc1	Keap1 Nrf2 FP 13 | Keap1 TSA inactive

High-throughput results from PubChem.
